Assay [1] deals with Neisseria gonorrhoeae. Description: microbe, parasite or virus in culture. The following applies: 24 h.
Assay [2] has as its system Neisseria gonorrhoeae. Description: Antimicrobial activity against Neisseria gonorrhoeae clinical isolates harboring PBP2 XXXIV pattern, MAST 51 after 24 hrs by agar dilution method. It is filed as functional. An outline of the steps:
(§1)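 Ontario clinical isolates grown on GC agar plus 1% defined growth supplement, 37°C, 5% CO2, 20 to 24 h, subcultured twice before testing. MICs by agar dilution per CLSI guidelines. QC strains: ATCC 49226 and 2008 WHO panel strains F, G, K, L, N, O, P. Genotypes deduced by PCR and sequencing of ponA, penA, porB, mtrR and its promoter.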

Assay [3] relates to Neisseria gonorrhoeae. Description: Antimicrobial activity against Neisseria gonorrhoeae clinical isolates harboring porB G120K, A121D mutant gene, PBP1 L421P mutant gene, PBP2 XXXVIII pattern, deletion of nucleotide A from […] promoter, MAST 3563 after 24 hrs by agar dilution method. It counts as functional. The essentials: as §1
In assay [4] the test system is Neisseria gonorrhoeae. Description: Antimicrobial activity against Neisseria gonorrhoeae clinical isolates harboring porB A121S mutant gene, PBP1 L421P mutant gene, PBP2 XXXVIII pattern, deletion of nucleotide A from […] promoter, MAST 3116 after 24 hrs by agar dilution method. It is filed as functional. The essentials:
as §1
(Agar dilution tests growth on a series of plates holding different concentrations.)

In assay [5] the test system is Neisseria gonorrhoeae. Description: Antimicrobial activity against Neisseria gonorrhoeae clinical isolates harboring porB G120K, A121D mutant gene, PBP1 L421P mutant gene, PBP2 XXXVIII pattern, deletion of nucleotide A from […] promoter, MAST 3158 after 24 hrs by agar dilution method. It counts as functional. The essentials: as §1
The test system of assay [6] is Neisseria gonorrhoeae. Description: Antimicrobial activity against Neisseria gonorrhoeae clinical isolates harboring porB G120K, A121D mutant gene, PBP1 L421P mutant gene, PBP2 XXXVIII pattern, insertion of nucleotide T from […] promoter, MAST 3158 after 24 hrs by agar dilution method. It counts as functional. An outline of the steps:
as §1

The test system of assay [7] is Neisseria gonorrhoeae. Description: Antimicrobial activity against Neisseria gonorrhoeae clinical isolates harboring PBP2 XXXV pattern, deletion of nucleotide A from […] promoter, MAST 546 after 24 hrs by agar dilution method. It is filed as functional. The essentials: as §1
In assay [8] the test system is Neisseria gonorrhoeae. Description: Antimicrobial activity against Neisseria gonorrhoeae clinical isolates harboring porB G120K, A121D mutant gene, PBP2 XXXVIII pattern, deletion of nucleotide A from […] promoter, MAST 3158 after 24 hrs by agar dilution method. It is filed as functional. The essentials:
as §1

Assay [9] deals with Neisseria gonorrhoeae. Description: Antimicrobial activity against Neisseria gonorrhoeae clinical isolates harboring porB G120K, A121D mutant gene, PBP1 L421P mutant gene, PBP2 XXXIV pattern, deletion of nucleotide A from […] promoter, MAST 225 after 24 hrs by agar dilution method. It is filed as functional. An outline of the steps:
as §1

Assay [10] has as its system Neisseria gonorrhoeae. Description: Antimicrobial activity against Neisseria gonorrhoeae clinical isolates assessed as percent resistant isolates after 24 hrs by agar dilution method. It counts as functional.
In assay [11] the test system is Neisseria gonorrhoeae. Description: Antimicrobial activity against Neisseria gonorrhoeae clinical isolates assessed as percent susceptible isolates after 24 hrs by agar dilution method. It is filed as functional.
Assay [12] relates to Neisseria gonorrhoeae. Description: Antimicrobial activity against Neisseria gonorrhoeae clinical isolates harboring PBP2 XXXVIII pattern, deletion of nucleotide A from […] promoter, MAST 3553 after 24 hrs by agar dilution method. It is filed as functional. An outline of the steps: as §1
Assay [13] concerns Neisseria gonorrhoeae. Description: Antimicrobial activity against Neisseria gonorrhoeae clinical isolates harboring PBP1 L421P mutant gene, PBP2 XXXVII pattern, deletion of nucleotide A from […] promoter, MtrR G45D mutant MAST 299 after 24 hrs by agar dilution method. It counts as functional. An outline of the steps:
as §1

For assay [14], the system named is Neisseria gonorrhoeae. Description: Antimicrobial activity against Neisseria gonorrhoeae clinical isolates harboring porB G120K, A121D mutant gene, PBP1 L421P mutant gene, PBP2 XXXVIII pattern, deletion of nucleotide A from […] promoter, MAST 3570 after 24 hrs by agar dilution method. It is filed as functional. The essentials:
as §1

For assay [15], the system named is Neisseria gonorrhoeae. Description: Antimicrobial activity against Neisseria gonorrhoeae clinical isolates harboring porB G120K, A121D mutant gene, PBP2 XXXVI pattern, deletion of nucleotide A from […] promoter, MAST 3596 after 24 hrs by agar dilution method. It is filed as functional. The essentials: as §1
Assay [16] deals with Neisseria gonorrhoeae. Description: Antimicrobial activity against Neisseria gonorrhoeae clinical isolates after 24 hrs by agar dilution method. It is filed as functional.

Values after ≈ are worked out from the molar mass of the structure shown. Bounds are passed on as bounds.

Molecule `CC[C@H]1OC(=O)[C@H](C)[C@@H](O[C@H]2C[C@@](C)(OC)[C@@H](O)[C@H](C)O2)[C@H](C)[C@@H](O[C@@H]2O[C@H](C)C[C@H](N(C)C)[C@H]2O)[C@](C)(O)C[C@@H](C)CN(C)[C@H](C)[C@@H](O)[C@]1(C)O` [AZITHROMYCIN] registered an MIC in assay [1] of 0.25 µg/mL (≈ 0.334 µM).
Turning to `C=CC1=C(C(=O)O)N2C(=O)[C@@H](NC(=O)/C(=N\OCC(=O)O)c3csc(N)n3)[C@H]2SC1` [CEFIXIME], the MIC in assay [2], in [3], in assay [4], in assay [5], in assay [6] and in [7] was 0.125 µg/mL (≈ 0.276 µM) throughout. The MIC was determined as 0.25 µg/mL (≈ 0.551 µM) in assay [8]; 0.25 µg/mL (≈ 0.551 µM) in assay [9]; 0.125 µg/mL (≈ 0.276 µM) in assay [12]; 0.25 µg/mL (≈ 0.551 µM) in [13]; 0.125 µg/mL (≈ 0.276 µM) in assay [14]; 0.125 µg/mL (≈ 0.276 µM) in [15]. The results for the Activity in [10] and in assay [11] were 0% and 100%, respectively. This molecule also had an MIC50 in assay [16] of at most 0.03 µg/mL. For the same molecule, the MIC90 in [16] was at most 0.03 µg/mL.
On to `CO/N=C(\C(=O)N[C@@H]1C(=O)N2C(C(=O)O)=C(CSc3nc(=O)c(O)nn3C)CS[C@H]12)c1csc(N)n1` [CEFTRIAXONE], for which the MIC in assay [2] was 0.063 µg/mL (≈ 0.114 µM); in [3] it was 0.063 µg/mL (≈ 0.114 µM); in [4], 0.063 µg/mL (≈ 0.114 µM); in assay [5], 0.063 µg/mL (≈ 0.114 µM); in assay [6], 0.063 µg/mL (≈ 0.114 µM); in [7], 0.125 µg/mL (≈ 0.225 µM). In addition, the MIC in assay [8] stood at 0.125 µg/mL (≈ 0.225 µM); in assay [9], 0.125 µg/mL (≈ 0.225 µM); in assay [12], 0.032 µg/mL (≈ 0.0577 µM); in [13] it was 0.125 µg/mL (≈ 0.225 µM); in [14] it was 0.063 µg/mL (≈ 0.114 µM); in [15], 0.125 µg/mL (≈ 0.225 µM). The Activity in [10] came out at 0%; in assay [11], 100%. Further, in [16], the MIC50 is at most 0.03 µg/mL. In addition, the MIC90 in [16] is at most 0.06 µg/mL.
Regarding `CC[C@H]1OC(=O)[C@H](C)[C@@H](O[C@H]2C[C@@](C)(OC)[C@@H](O)[C@H](C)O2)[C@H](C)[C@@H](O[C@@H]2O[C@H](C)C[C@H](N(C)C)[C@H]2O)[C@](C)(O)C[C@@H](C)C(=O)[C@H](C)[C@@H](O)[C@]1(C)O` [ERYTHROMYCIN], the Activity in assay [10] was determined as 22.8%. The Activity in assay [11] is 77.2%. In [16], this molecule had an MIC of at most 1 µg/mL, an MIC50 of at most 1 µg/mL and an MIC90 of 2 µg/mL (≈ 2.73 µM).
Turning to `CC1(C)S[C@@H]2[C@H](NC(=O)Cc3ccccc3)C(=O)N2[C@H]1C(=O)O` [PENICILLIN G], the MIC in assay [2] is 1 µg/mL (≈ 2.99 µM); in [3], 1 µg/mL (≈ 2.99 µM); in assay [4], 2 µg/mL (≈ 5.98 µM); in assay [5] it was 1 µg/mL (≈ 2.99 µM); in assay [6], 1 µg/mL (≈ 2.99 µM); in assay [7], 1 µg/mL (≈ 2.99 µM). The MIC in assay [8] came to 1 µg/mL (≈ 2.99 µM); in [9], 2 µg/mL (≈ 5.98 µM); in assay [12] it was 0.5 µg/mL (≈ 1.5 µM); in assay [13] it was 2 µg/mL (≈ 5.98 µM); in assay [14] it was 2 µg/mL (≈ 5.98 µM); in [15], 0.5 µg/mL (≈ 1.5 µM). Further, the figures for the Activity in assay [10] and in assay [11] were 12.1% and 10.7%, respectively. The molecule also yielded an MIC50 in assay [16] of 0.25 µg/mL (≈ 0.748 µM). The same molecule displayed an MIC90 in assay [16] of 2 µg/mL (≈ 5.98 µM).
With `CN[C@@H]1[C@H](O)[C@H](NC)[C@H]2O[C@@]3(O)C(=O)C[C@@H](C)O[C@H]3O[C@@H]2[C@H]1O` [SPECTINOMYCIN], the Activity came to 0% in assay [10] and 100% in [11]. This molecule also returned an MIC50 in [16] of at most 32 µg/mL. In addition, the MIC90 in assay [16] was at most 32 µg/mL.
As to `CN(C)[C@@H]1C(O)=C(C(N)=O)C(=O)[C@@]2(O)C(O)=C3C(=O)c4c(O)cccc4[C@@](C)(O)[C@H]3C[C@@H]12` [TETRACYCLINE], the Activity in [10] came to 25.5%. For the same molecule, the Activity in assay [11] was 27.5%. In assay [16], the MIC50 amounted to 0.5 µg/mL (≈ 1.13 µM) and the MIC90 stood at 2 µg/mL (≈ 4.5 µM).

As usually defined, the MIC50 is an inhibitory concentration at the 50% level, which refers to growth in some studies and to a panel of isolates in others. A word on the MIC90: it is an inhibitory concentration at the 90% level, which refers to growth in some studies and to a panel of isolates in others. The low end stands for greater potency, the high end for weaker potency.

Source of the values: ChEMBL document CHEMBL1687841, “Molecular analysis of antimicrobial resistance mechanisms in Neisseria gonorrhoeae isolates from Ontario, Canada” (2011).
